From ChEMBL document CHEMBL1144723, “Antiproliferative limonoids of a Malleastrum sp. from the Madagascar rainforest” (J Nat Prod, 2008) come the findings set out here.

Structures are written as SMILES.

Holding throughout (assay type): functional, cell-based
The test system of one test is HT-29. Nature of the test: Antiproliferative activity against human HT29 cells after 96 hrs by CellTiter-Glo luminescent cell viability assay. The settings on record: HT-29, 96 h. Summed up: (§1)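 Cells were cultured with compound present continuously at 0.3–10000 nM, or without compound, for 96 h. Growth was read by ATP luminescence (CellTiter-Glo). IC50 is the concentration giving 50% growth inhibition versus untreated cells. Vinblastine served as the positive control. Two separate replicate experiments were run.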
(In ATP-based viability assays light output follows the ATP content of the culture.)

A short description of test [1]: Antiproliferative activity against human HS22T1 cells after 96 hrs by CellTiter-Glo luminescent cell viability assay. The settings on record: HS22T1, 96 h. Summed up: as §1
In the next test the test system is A2780. In words: Antiproliferative activity against human A2780 cells after 96 hrs by CellTiter-Glo luminescent cell viability assay. Conditions: A2780, 96 h.
The subject of a further test is MDA-MB-435. In words: Antiproliferative activity against human MDA-MB-435 cells after 96 hrs by CellTiter-Glo luminescent cell viability assay. Conditions: MDA-MB-435, 96 h. The essentials: as §1
Another test relates to U-937. In words: Antiproliferative activity against human U937 cells after 96 hrs by CellTiter-Glo luminescent cell viability assay. The settings on record: U-937, 96 h. Summed up: as §1

The term IC50 denotes the concentration that inhibits the measured activity by half. Read a low IC50 as higher potency.

`CC(=O)O[C@]12OC[C@@]3(C)C(=O)C=C[C@@](C)([C@@H]13)[C@H]1[C@@H](O)[C@H](OC(=O)C(C)C)[C@@]3(C)[C@H](c4ccoc4)C[C@H]4O[C@]43[C@]1(C)C2=O` [MALLEASTRONE A]: the IC50 came out at 240 nM in the test on HT-29; 240 nM in test [1]; 490 nM in the test on A2780; 410 nM in the test on MDA-MB-435; 200 nM in the test with U-937.

Consider `CC[C@H](C)C(=O)O[C@H]1[C@H](O)[C@@H]2[C@@]3(C)C=CC(=O)[C@]4(C)CO[C@](OC(C)=O)(C(=O)[C@@]2(C)[C@@]25O[C@@H]2C[C@@H](c2ccoc2)[C@]15C)[C@H]34` [MALLEASTRONE B], for which the IC50 with HT-29 came out at 220 nM; in test [1] it was 230 nM; with A2780 it was 630 nM; in the test on MDA-MB-435 it was 340 nM; in the test on U-937 it was 190 nM.

In the test with A2780, `CC(=O)O[C@]12OC[C@@]3(C)C(=O)C[C@@H](O)[C@@](C)([C@@H]13)[C@H]1[C@@H](O)[C@H](OC(=O)C(C)C)[C@@]3(C)[C@H](c4ccoc4)C[C@H]4O[C@]43[C@]1(C)C2=O` [MALLEASTRONE C] registered an IC50 of 18000 nM.

For `CC[C@]1(O)C[C@@H]2CN(CCc3c([nH]c4ccccc34)[C@@](C(=O)OC)(c3cc4c(cc3OC)N(C)[C@H]3[C@@](O)(C(=O)OC)[C@H](OC(C)=O)[C@]5(CC)C=CCN6CC[C@]43[C@@H]65)C2)C1` [VINBLASTINE], the IC50 turned out to be 0.53 nM in the test on HT-29, 1.38 nM in test [1], 0.27 nM with MDA-MB-435 and 0.49 nM in the test with U-937.
